Measurements taken from ChEMBL document CHEMBL1124846, “Synthesis, antiproliferative, and antiviral activity of certain 4-substituted and 4,5-disubstituted 7-[(1,3-dihydroxy-2-propoxy)methyl]pyrrolo[2,3-d]pyrimidines” (J Med Chem, 1990).
pIC50: −log10 of the molar value.

Key:
[1] = Inhibition of herpes simplex virus type 1(HSV-1) in human foreskin fibroblasts cell lines was determined by plaque assay; type: functional, cell-based; settings: Fibroblast
In short: (§1)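 Plaque reduction used MCMV Smith in primary mouse embryo fibroblasts, HCMV AD169 in low-passage HFF, and HSV-1 E-377 and HSV-2 MS in MEF, rabbit kidney or HFF. IC50 was determined against untreated controls; two or more experiments.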

[2] = Cytotoxicity of AD169 strain of HCMV in human foreskin fibroblasts cells; type: functional, cell-based; settings: Fibroblast
[3] = species on record: Homo sapiens; assay: Inhibition of AD169 strain human cytomegalo virus (HCMV) in human foreskin fibroblasts cell lines was determined by plaque assay; type: functional, organism-based; settings: Fibroblast; in short: as §1
[4] = species on record: Homo sapiens; assay: Inhibition of human cytomegalo virus (HCMV) in human foreskin fibroblasts cell lines was determined by plaque assay; type: functional, organism-based; settings: Fibroblast
In short: (§2)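 HCMV Towne strain (plaque-purified P0) plaque reduction in HFF monolayers in MEM(E) with 10% FBS. Inoculum held about 50 PFU, with compound dissolved in the overlay medium. IC50 came from linear regression of percent inhibition against log concentration, with ganciclovir or acyclovir positive controls in every set; two to five experiments.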

[5] = system: Human betaherpesvirus 5; assay: Inhibition of human cytomegalovirus (HCMV) in plaque reduction assay; type: functional, organism-based; in short: as §2
[6] = system: Neoplastic cell line; assay: Compound was evaluated for cytotoxic activity against KB cells.; type: functional, cell-based; settings: Homo sapiens
In short: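 KB cells grown in MEM(H) + 5% FBS. Compound effects measured on radiolabelled precursor incorporation into DNA, RNA and protein. IC50s from linear regression of percent inhibition vs log concentration. The three IC50s were averaged, with 2–5 experiments averaged. Runs rejected if the acyclovir/ganciclovir control deviated >1.5 SD from its mean.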

[7] = system: Mus musculus; assay: Compound was evaluated for percent mortality of mice inoculated with murine cytomegalovirus at a concentration of 16.7 mg/kg at 48 h; type: organism-based; set-up: dose 16.7 mg/kg; settings: in vivo
In short: (§3)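 Three-week-old female Swiss Webster mice inoculated ip with 2×10^5 PFU MCMV Smith strain. Groups of 15 dosed ip twice daily for 5 days, starting 6, 24 or 48 h post-inoculation. Held 21 days with daily mortality checks. Final mortality and mean day of death (dying animals) computed. Mortality versus placebo by Fisher Exact Test, MDD by Mann–Whitney U-rank test.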

[8] = system: Mus musculus; assay: Compound was evaluated for percent mortality of mice inoculated with murine cytomegalovirus at a concentration of 16.7 mg/kg at 6 h; type: organism-based; set-up: dose 16.7 mg/kg; settings: in vivo; in short: as §3
[9] = Compound was evaluated for percent mortality of mice inoculated with murine cytomegalovirus at a concentration of 16.7 mg/kg; drug toxicity control; type: organism-based; set-up: dose 16.7 mg/kg; settings: mouse, in vivo
In short: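 Drug toxicity control: uninfected three-week-old female Swiss Webster mice, groups of 15, dosed ip twice daily for 5 days. Held 21 days with daily mortality checks. Final mortality and mean day of death for animals that died were calculated.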

[10] = system: Mus musculus; assay: Compound was evaluated for percent mortality of mice inoculated with murine cytomegalovirus at a concentration of 5.6 mg/kg at 24 h; type: ADME, organism-based; set-up: dose 5.6 mg/kg; settings: in vivo
In short: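 Three-week-old female Swiss Webster mice infected ip with 2×10^5 PFU MCMV Smith strain; groups of 15 given drug ip twice daily for 5 days, starting 6, 24 or 48 h after inoculation. Toxicity controls received drug without virus. Mortality followed daily for 21 days; final mortality compared with placebo by Fisher Exact Test.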

[11] = Inhibition of herpes simplex virus type 1(HSV-1) in monkey kidney cell was determined by plaque assay; type: functional, cell-based; settings: Cercopithecidae
In short: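 HSV-1 S-148 strain plaque reduction in BSC-1 monkey kidney monolayers, with about 100 PFU inoculum and compound dissolved in the overlay medium. IC50 came from linear regression of percent inhibition against log concentration, with a positive control in each set.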

[12] = system: Mus musculus; assay: Compound was evaluated for 15 mice treated ip twice daily for 5 days at a dose of 1.9 mg/kg at 24 hr followed (MCMV) virus inoculation; type: functional; settings: route intraperitoneal; in short: as §3
[13] = system: Mus musculus; assay: Compound was evaluated for 15 mice treated ip twice daily for 5 days at a dose of 1.9 mg/kg followed (MCMV) virus inoculation; type: functional; settings: route intraperitoneal
[14] = system: Mus musculus; assay: Compound was evaluated for 15 mice treated ip twice daily for 5 days at a dose of 16.7 mg/kg at 6 hr followed (MCMV) virus inoculation; type: functional; settings: route intraperitoneal; in short: as §3
[15] = system: Mus musculus; assay: Compound was evaluated for 15 mice treated ip twice daily for 5 days at a dose of 5.6 mg/kg at 24 hr followed (MCMV) virus inoculation; type: functional; settings: route intraperitoneal; in short: as §3
[16] = system: Mus musculus; assay: Compound was evaluated for 15 mice treated ip twice daily for 5 days at a dose of 5.6 mg/kg followed (MCMV) virus inoculation; type: functional; settings: route intraperitoneal
[17] = system: Mus musculus; assay: Compound was evaluated for 15 mice treated ip twice daily for 5 days at a dose of 50 mg/kg at 48 hr followed (MCMV) virus inoculation; type: functional; settings: route intraperitoneal; in short: as §3
[18] = system: Mus musculus; assay: Compound was evaluated for 15 mice treated ip twice daily for 5 days at a dose of 50 mg/kg at 6 hr followed (MCMV) virus inoculation; type: functional; settings: route intraperitoneal; in short: as §3
[19] = system: Mus musculus; assay: Compound was evaluated for 15 mice treated ip twice daily for 5 days at a dose of 50 mg/kg followed (MCMV) virus inoculation; type: functional; settings: route intraperitoneal
[20] = system: Mus musculus; assay: Compound was evaluated for mean day of death at 1.9 mg/kg at 24 h; type: functional; in short: as §3
[21] = system: Mus musculus; assay: Compound was evaluated for mean day of death at 1.9 mg/kg at 48 h; type: functional; in short: as §3
[22] = system: Mus musculus; assay: Compound was evaluated for mean day of death at 16.7 mg/kg at 48 h; type: functional; in short: as §3
[23] = system: Mus musculus; assay: Compound was evaluated for mean day of death at 5.6 mg/kg at 6 h; type: functional; in short: as §3
[24] = species on record: Mus musculus; assay: Inhibition of murine cytomegalo virus in mouse embryo fibroblasts cell lines was determined by plaque assay; type: functional, organism-based; settings: Fibroblast; in short: as §1
[25] = species on record: Mus musculus; assay: Cytotoxicity of human simplex virus type 1 in mouse embryo fibroblasts cells; settings: Fibroblast
[26] = Inhibition of herpes simplex virus (HSV-2) in human foreskin fibroblasts cell lines was determined by plaque assay; settings: Fibroblast
[27] = Inhibition of herpes simplex virus type 1(HSV-1) in mouse embryo fibroblasts cell lines was determined by plaque assay; settings: Fibroblast

With `Nc1ncnc2c1c(Br)cn2COC(CO)CO` as the compound, how does the pIC50 [1] read?
Its pIC50 is 6.70.

What about the pIC50 [2] of the same compound?
Its pIC50 is less than 3.80.

What about the pIC50 [3] of the same compound?
Its pIC50 is 6.22.

And the pIC50 [4]?
Its pIC50 is 5.80.

What about the pIC50 [5] of the same compound?
Its pIC50 is 5.72.

What about the pIC50 ([5]; Human betaherpesvirus 5) of the same compound?
Its pIC50 is 5.80.

And the pIC50 [6]?
Its pIC50 is less than 4.00.

What about the Mortality [7] of the same compound?
The Mortality was 87%.

What about the Mortality [8] of the same compound?
The Mortality was 60%.

And the Mortality [9]?
The Mortality was 7%.

What about the Mortality [10] of the same compound?
Its Mortality is 20%.

What about the pIC50 [11] of the same compound?
Its pIC50 is 5.70.

What about the Activity [12] of the same compound?
Its Activity is 9.

And the Activity [13]?
The Activity was 0.

What about the Activity [14] of the same compound?
Its Activity is 9.

What about the Activity [15] of the same compound?
Its Activity is 3.

And the Activity [16]?
Its Activity is 0.

And the Activity [17]?
The Activity was 13.

What about the Activity [18] of the same compound?
Its Activity is 9.

What about the Activity [19] of the same compound?
The Activity was 0.

What about the MDD [20] of the same compound?
The MDD was 4.8.

What about the MDD [21] of the same compound?
Its MDD is 4.8.

What about the MDD [22] of the same compound?
The MDD was 8.4.

What about the MDD [23] of the same compound?
The MDD was 8.

What about the pIC50 [24] of the same compound?
The pIC50 was 7.52.

And the pIC50 [25]?
The pIC50 was less than 3.80.

And the pIC50 [26]?
The pIC50 was 6.52.

And the pIC50 [27]?
Its pIC50 is 5.72.
